An excerpt weighted towards active compounds, which were near 9.8% of everything screened.
Calpain2 inh: blocks pig calpain II enzyme activity; inhibition, % at 16 µM; 220,000 compounds, 0.37% hits; purified calpain II, fluorogenic peptide substrate, 30 min; AID 1236;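 active = inhibition above about 50%, limit read from the data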
PMI activator: increases human mannose-6-phosphate isomerase activity; purified human PMI, coupled resazurin fluorescence, 20 min; hits give high values; 1 = vehicle control, 0 substrate-free wells; activation factor at 20 µM; 190,000 compounds, 0.005% hits; AID 1214;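 active = activation factor of 2 or more at 20 µM, relative to plate controls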
Lmaj promast: reduces viability of Leishmania major promastigotes; resazurin fluorescence viability; inhibition, % at 10 µM; 200,000 compounds, 9% hits; in the data active = inhibition above about 50%;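 also: promastigotes grown with compound for 44 hours at 28 °C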
PMI act hi M6P: PMI (human) activation, high substrate. P34949. coupled PMI enzyme assay, resazurin fluorescence, 20 min; hits give high values; 1 = untreated enzyme, 0 = substrate-free blank. activation factor at 20 µM. 190,000 compounds, 0.34% hits. AID 1216;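 active = activation factor of 2 or more at 20 µM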
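Test system: human phosphomannose isomerase with PGI, G6PDH, diaphorase coupling enzymes; Amount: PMI at 15 ng/mL final; Reagent: Mannose-6-phosphate 1.0 mM (near-saturating) plus 0.22 mM NADP+; Timing: 20 min, room temperature; Technique: resorufin fluorescence at Ex 544/Em 590 nm; Dosing: 20 µM single dose.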
WT yeast gro inh: growth inhibition of WT yeast, mitochondrial fusion screen | mitochondrial fusion phenotypic screen, WT strain | inhibition, % at 10 µM | 190,000 compounds, 2.1% hits | AID 1362; in the data active = inhibition above about 58%; tested in S. cerevisiae
Rad51 HR inh: Rad51 (human) homologous recombination inhibition | hRad51 DNA strand exchange, fluorescence dequenching | inhibition, % at 10 µM | 200,000 compounds, 0.085% hits | AID 1385;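 active = inhibition above 40% at the single screening dose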;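 also: 0% = DMSO control wells and 100% = blanks with heterologous ssDNA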
Target sequence (Q06609 whole entry, looked up): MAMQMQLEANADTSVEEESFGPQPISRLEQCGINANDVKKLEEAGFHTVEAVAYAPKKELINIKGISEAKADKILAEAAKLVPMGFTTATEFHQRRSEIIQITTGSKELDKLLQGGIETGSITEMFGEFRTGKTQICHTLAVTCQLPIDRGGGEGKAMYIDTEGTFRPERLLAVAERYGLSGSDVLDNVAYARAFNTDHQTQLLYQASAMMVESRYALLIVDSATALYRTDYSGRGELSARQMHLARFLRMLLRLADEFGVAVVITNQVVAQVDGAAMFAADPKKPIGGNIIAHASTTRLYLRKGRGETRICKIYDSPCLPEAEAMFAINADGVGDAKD
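System: human Rad51 nucleoprotein filaments preassembled on unlabelled ssDNA. Reagent: labelled 47-mer dsDNA for strand exchange. Schedule: 30-min compound preincubation and 15-min exchange, both room temperature. Measured by: FRET fluorescence dequenching, excitation 485 nm, emission 520 nm. Read-out: Fluorescence-based percent inhibition, control- and blank-normalised. Benchmarks: plate controls and plate blanks.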
Starred values were filed as active, the others as inactive; . = no result shown.

SMILES | Calpain2 inh | PMI activator | Lmaj promast | PMI act hi M6P | WT yeast gro inh | Rad51 HR inh
O=C(Nc1nc2c(s1)CN(Cc1ccccc1)CC2)c1cccc(S(=O)(=O)N2CCc3ccccc32)c1 | -90 | 1.2 | 62* | 1.1 | -23 | -64
CCC1CCCCN1C(=O)c1ccc(OC2CCN(C(=O)C3CC3)CC2)cc1 (stereo not drawn) | 57* | 1 | 2 | 1 | -7 | .
O=C(CSc1nnnn1-c1ccc2c(c1)OCCO2)N1CCN(C(=O)c2ccco2)CC1 | 3 | 0.9 | 10 | 1 | -7 | -2
CC[n+]1c(C)sc2cc(OC)ccc21 | -4 | 0.3 | 36 | 1 | 1 | 3
Cn1c(=O)c2c(nc(NCC3CCCO3)n2Cc2cccc(Br)c2)n(C)c1=O (stereo not drawn) | -29 | 1 | 5 | 1.1 | -34 | -6
Cc1ccc(N=c2ssnc2Cl)cc1 | 33 | 0.2 | -11 | 0.5 | 8 | -2
COc1cc(/C=C(\C#N)c2ccccn2)ccc1OCc1ccc(Cl)cc1 | -2 | 0.8 | 7 | 0.8 | 4 | -2
O=[N+]([O-])c1ccc(-c2nnc(-c3ccccc3)c(N3CCOCC3)n2)cc1 | -16 | 0.9 | -6 | 0.9 | -1 | -6
CN1CCN(c2nc3c(c(=O)[nH]c(=O)n3C)n2CCSc2ncccn2)CC1 | . | 1.1 | . | 1.1 | . | .
CCCn1ncc(OC)c(Cl)c1=O | 6 | 1 | -2 | 0.9 | 6 | -2
O=C(NCC(c1cccnc1)N1CCN(c2ccccc2F)CC1)c1ccccc1 (stereo not drawn) | -8 | 1 | 84* | 1.1 | 2 | 2
O=C(c1cc2nc(-c3ccc(Cl)cc3)cc(C(F)(F)F)n2n1)N1CCOCC1 | -216 | 0.9 | 6 | 0.9 | -10 | 0
CCOc1cccc(/C=N/Nc2ccc(S(=O)(=O)N(CC)CC)cn2)c1O | -11 | 1.1 | 82* | 1.2 | 5 | 5
C/C(=N\NC1=NCCN1)c1ccccc1 | -5 | . | . | . | . | -15
CCOC(=O)CNC=C(C(=O)OCC)C(=O)OCC | -31 | 1 | -6 | 1 | 18 | -6
CC(C)C1N(C(N)=S)N=CC1(C)C (stereo not drawn) | -15 | . | . | . | . | -13
CCCc1[nH]nc2c1C(c1ccc(OC)cc1OC)C(C#N)=C(N)O2 (stereo not drawn) | 12 | 0.9 | 25 | 0.9 | 13 | -4
COc1ccc(/C=N/NC(=O)CN(C2=NS(=O)(=O)c3ccccc32)c2ccccc2)cc1 | -8 | 0.8 | 56* | 1 | -7 | 5
COC(=O)c1c(C)oc2ccc(N(C(=O)c3ccncc3)S(=O)(=O)c3ccc(C)cc3)cc12 | 15 | 0.8 | 12 | 1 | 5 | -7
CCCN(CCC)S(=O)(=O)c1ccc(Cl)c(OC)c1 | 27 | 1 | 5 | 1 | -7 | 28
COCCNC(=S)NCCc1ccc(Cl)cc1Cl | 4 | 1 | -2 | 1 | 70* | -2
Cc1ccc(Oc2nc3c(C)cccn3c(=O)c2/C=C(\C#N)C(N)=O)cc1 | -22 | . | . | . | . | 8
O=c1nc(N/N=C/c2ccccn2)cn[nH]1 | -8 | 1.1 | 98* | 1.2 | 18 | 24
CCOc1ccc(NC(=S)NC(C)CCc2ccccc2)cc1 (stereo not drawn) | -1 | 0.9 | 0 | 1 | 61* | 15
CCOc1ccc(/C=C/C(O)=C2/C(=O)N(C)C3(C)CC2c2ccccc2O3)cc1OC (stereo not drawn) | -5 | 1.1 | 65* | 1.1 | 26 | 7
SMILES | Calpain2 inh | PMI activator | Lmaj promast | PMI act hi M6P | WT yeast gro inh | Rad51 HR inh
CCCN1CCC(=NNc2ccc(C(=O)O)cc2)CC1 | 5 | 1.8 | 90* | 3* | 4 | 10
CC(C)c1ccc2c(c1)C1(NN=C(c3ccccc3)S1)C(=O)N2 (stereo not drawn) | -19 | 1 | 99* | 0.9 | 16 | 2
Oc1ccc(/C=N/Nc2cc(N3CCOCC3)nc(N3CCOCC3)n2)cc1 | . | . | -10 | . | . | -2
Cc1cc(C)c(S(=O)(=O)N2CCN(C(=O)c3cccs3)CC2)c(C)c1 | 18 | 1 | 62* | 1 | 7 | -9
Nc1nc(-c2ccccc2)cc(-c2ccccc2O)n1 | 6 | 1.1 | 26 | 0.9 | -24 | -2
CC1(C)OC(=O)C(=NNc2ccc(Br)cc2)C(=O)O1 | 8 | 1 | -8 | 1 | 3 | .
CC1(C)CC(=O)c2cc(NC(=O)c3ccccc3)c(=O)oc2C1 | 19 | 1 | -5 | 0.9 | 7 | -6
Cc1cccc(C)c1NC(=S)N/N=C/c1ccc(OCCC(C)C)cc1 | -4 | 0.9 | 29 | 0.9 | 27 | 3
O=C(O)C(c1ccccc1)C(c1ccccc1)c1ccccc1 (stereo not drawn) | -29 | 1.1 | -3 | 1 | -8 | 0
CCN(CC)CCNC(=O)c1cc2c(=O)n(C)c3ccccc3c2n1C | -156 | 1 | 13 | 1 | 2 | 7
COc1ccc(-c2[nH]ncc2/C=C(/C#N)C(=O)NC2CCCCCC2)cc1 | -169 | 0.8 | 32 | 1 | 19 | 2
OC(COc1ccc(Cl)cc1)CN1CCN(c2cccc(Cl)c2)CC1 (stereo not drawn) | 24 | . | . | . | . | 23
c1ccc2c(c1)nc(NCc1ccc3c(c1)OCO3)n2CCN1CCOCC1 | -14 | 1 | 3 | 1 | -1 | .
COc1ccc(-c2cc(C(=O)N3CC4(C)CC3CC(C)(C)C4)no2)cc1 (stereo not drawn) | 30 | 0.9 | 15 | 1 | 20 | 4
O=C1OCCC1Sc1nnnn1-c1ccc(Cl)cc1 (stereo not drawn) | -16 | 0.8 | -2 | 0.9 | 1 | .
COc1ccc(NC(=O)c2ccc(COc3ccc(C)cc3)o2)cc1 | 28 | 0.9 | -6 | 0.9 | 10 | 6
Cc1[nH]c2ccccc2c1/C=N/Nc1ccc(F)cc1F | -2 | 1.5 | 26 | 2.1* | 24 | .
Cc1ccc(N(CC(=O)NCc2ccc(F)cc2)S(=O)(=O)c2cccs2)cc1 | -11 | 1 | 91* | 1 | 12 | 0
Cc1ccc(S(=O)(=O)O/N=C2\CCCc3ccccc32)cc1 | -17 | 0.9 | -5 | 1 | -5 | 3
C/C(CCC12CC3CC(CC(C3)C1)C2)=N\NC(N)=S | -3 | 1 | 100* | 1 | 78* | 0
CC(C)(C)C1CCc2c(C(=O)N/N=C/c3cccs3)csc2C1 (stereo not drawn) | -27 | 0.8 | 96* | 0.8 | 56 | -6
COCCCNCCOCCOc1ccc(C)cc1Br | -5 | 1 | 90* | 1.1 | -2 | -9
